Experimental data: ChEMBL document CHEMBL1158061, “Alkaloids from Gelsemium elegans” (J Nat Prod, 2006)

Tests used:
Assay type in all cases: functional, cell-based
P388 = assay: Cytotoxicity against mouse P388 cells by MTT method
How it was run: (§1)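 MTT assay on P388 (murine leukemia) and HL-60 (human leukemia) cells, run by standard protocol with pseudolaric acid B as positive control. Values are reported as IC50 in molar units.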

HL-60 = assay: Cytotoxicity against human HL-60 cells by MTT method; how it was run: as §1
A549 = assay: Cytotoxicity against human A549 cells by SRB method
How it was run: (§2)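 SRB assay on A-549 (human lung adenocarcinoma) and BEL-7402 (human hepatocellular carcinoma) cells, run by standard protocol with pseudolaric acid B as positive control. Values are reported as IC50 in molar units.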

Bel-7402 = assay: Cytotoxicity against human Bel-7402 cells by SRB method; how it was run: as §2

CON1C(=O)[C@@]2(C[C@@H]3N=C([C@@H](C)C[C@H]4C(=O)OC[C@H]5[C@@H]4[C@@H](O)C[C@@H]5C)[C@@H]4[C@@H](O)[C@H]2OC[C@@H]43)c2ccccc21
IC50 (P388): > 10 µM | IC50 (HL-60): > 10 µM | IC50 (A549): > 10 µM | IC50 (Bel-7402): > 10 µM

CON1C(=O)[C@@]2(C[C@@H]3N=C([C@H](C)C[C@@H]4C(=O)O[C@H]5C[C@H](C)[C@@H](CO)[C@H]54)[C@@H]4[C@@H](O)[C@H]2OC[C@@H]43)c2ccccc21
IC50 (P388): > 10 µM | IC50 (HL-60): > 10 µM | IC50 (A549): > 10 µM | IC50 (Bel-7402): > 10 µM

CCN(CC)C[C@@H]1C(=O)O[C@H]2C[C@H](C)[C@@H](CO)[C@H]21 [GELSEBAMINE]
IC50 (A549): 0.634 µM

C=C[C@@]12CN(C)C3C1[C@@]1(C(=O)N(C[C@@H]4C(=O)O[C@H]5C[C@H](C)[C@@H](CO)[C@H]54)c4ccccc41)[C@H]1C[C@@H]2[C@@H]3CO1 [GELSEBANINE]
IC50 (P388): > 10 µM | IC50 (HL-60): > 10 µM | IC50 (A549): > 10 µM | IC50 (Bel-7402): > 10 µM
